Published values pooled from the literature.
Protocols differ between the studies behind these lines.
Target: Serine/threonine-protein kinase VRK1 (VRK1, Homo sapiens, UniProt Q99986)
One construct used (Q99986 1-396): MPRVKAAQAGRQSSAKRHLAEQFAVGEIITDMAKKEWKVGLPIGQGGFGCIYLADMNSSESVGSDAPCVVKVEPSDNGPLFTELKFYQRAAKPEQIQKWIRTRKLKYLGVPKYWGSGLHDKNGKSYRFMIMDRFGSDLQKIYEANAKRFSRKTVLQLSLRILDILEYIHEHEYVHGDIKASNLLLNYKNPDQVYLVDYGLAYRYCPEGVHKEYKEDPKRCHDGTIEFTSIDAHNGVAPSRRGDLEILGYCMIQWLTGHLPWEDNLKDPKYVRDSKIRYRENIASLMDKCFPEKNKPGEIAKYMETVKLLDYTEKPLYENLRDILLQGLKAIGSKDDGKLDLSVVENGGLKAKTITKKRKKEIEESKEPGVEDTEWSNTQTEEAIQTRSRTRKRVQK

Structure (SMILES)	read-out	mode	method	concentration	measurement	value
Cn1c2c(Cl)c(Cl)ccc2c2cn[nH]c(=O)c21	thermal stability		DSF	10 µM	ΔTm	0 °C
O=C1Nc2ccc(Cl)cc2C1=Cc1cc(Cl)c(O)c(Cl)c1	cell-free assay			0.5 µM	remaining signal	80.6%
CN1CC(Oc2cnc(C#N)cc2-c2ccn3nc(NC(=O)C4CC4)cc3c2)C1	enzyme activity	inhibitor		1 µM	inhibition	-1%
O=C(Nc1cnn(-c2csc(C(=O)NC3COC3)c2)c1)Nc1c(F)cccc1Cl	enzyme activity	inhibitor		5 µM	remaining activity	91.9%
CC(C)(C)c1nc(-c2cccc(NS(=O)(=O)c3c(F)cccc3F)c2F)c(-c2ccnc(N)n2)s1	enzyme activity	inhibitor	radiometric	1 µM	remaining activity	77%
N#CC1c2c([nH]c3c(Cl)c(Cl)ccc23)C(=O)NC12CCCCC2 (racemic)	thermal stability		DSF	10 µM	ΔTm	0.1 °C
O=C(Nc1cnn(-c2csc(C(=O)NC3COC3)c2)c1)Nc1ccccc1Cl	enzyme activity	inhibitor		5 µM	remaining activity	109%
CC(C)(C)c1nc2c(s1)c1nc(N)ncc1c1ccc(NS(=O)(=O)c3c(F)cccc3F)c(F)c12	enzyme activity	inhibitor	radiometric	1 µM	remaining activity	82%
COc1cc(Cl)c(C(=O)N[C@@H](CN[C@H]2CC[C@@H](N)CC2)Cc2ccc(C#N)cc2)cc1-c1ccc(CN[C@H](C)c2ccc(C)cc2)o1	enzyme activity	inhibitor		1 µM	remaining activity	93%
CN1CCC2(CC1)NC(=O)c1c(c3ccc(Cl)c(Cl)c3n1C)C2C#N (racemic)	thermal stability		DSF	10 µM	ΔTm	0 °C
CC(C)(O)[C@H]1CC[C@H](Nc2ccc3ncc(-c4cccc(C(F)(F)F)c4)n3n2)CC1	enzyme activity	inhibitor		1 µM	remaining activity	74.9%
